Results as given in ChEMBL document CHEMBL1166008, “A new class of potential anti-tuberculosis agents: Synthesis and preliminary evaluation of novel acrylic acid ethyl ester derivatives” (Bioorg Med Chem, 2010).
Values after ≈ are worked out from the molar mass of the structure shown.

Tests used:
Staphylococcus aureus = assay: Antibacterial activity against Staphylococcus aureus ATCC 29213 after 18 to 24 hrs by microtiter plate method; format: functional
How it was run: (§1)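 Broth microdilution MIC in cation-adjusted Mueller–Hinton broth. Cultures grown statically overnight on tryptic soy agar at 35 °C. Plates incubated 18–24 h at 35 °C and scored growth/no growth. Tetracycline control included.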

Bacillus cereus = assay: Antibacterial activity against Bacillus cereus after 18 to 24 hrs by microtiter plate method; format: functional; how it was run: as §1
Escherichia coli = assay: Antibacterial activity against Escherichia coli ATCC 25922 after 18 to 24 hrs by microtiter plate method; format: functional; how it was run: as §1
[1] = test system: Mycolicibacterium smegmatis; assay: Antimycobacterial activity against Mycobacterium smegmatis after 48 hrs by microtiter plate method; format: functional
How it was run: (§2)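 Broth microdilution MIC in Middlebrook 7H9 broth with 10% OADC. Mycobacterial cultures grown statically seven days in the same medium at 35 °C. Plates incubated 48 h at 35 °C and scored growth/no growth. Rifampin positive control.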

Mycobacterium avium = assay: Antimycobacterial activity against Mycobacterium avium after 48 hrs by microtiter plate method; format: functional; how it was run: as §2
[2] = test system: Mycobacterium tuberculosis; assay: Antimycobacterial activity against Mycobacterium tuberculosis H37Rv after 48 hrs by green fluorescent protein-based assay; format: functional
How it was run: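 M. tuberculosis H37Rv carrying high-copy pHIGH22 plasmid expressing GFP. Killing read as loss of GFP fluorescence. Isoniazid and rifampin positive controls.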

[3] = test system: Mycolicibacterium fortuitum; assay: Antimycobacterial activity against Mycobacterium fortuitum after 48 hrs by microtiter plate method; format: functional; how it was run: as §2
Mycobacterium kansasii = assay: Antimycobacterial activity against Mycobacterium kansasii after 48 hrs by microtiter plate method; format: functional; how it was run: as §2
Mycobacteroides chelonae = assay: Antimycobacterial activity against Mycobacterium chelonae after 48 hrs by microtiter plate method; format: functional; how it was run: as §2
J774.A1 = assay: Cytotoxicity against mouse J774A1 cells after 24 hrs by trypan blue exclusion assay; format: cell-based; settings: J774.A1, 24 h
How it was run: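 Murine J774A.1 monocytes seeded at 1 × 10^6/well in RPMI 1640. Next day, twofold dilutions of drug in PBS added. Following day, trypan blue added for 10 min, then dead (blue) and live cells counted in three fields per well. IC50 taken as concentration giving 50% dead cells.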

[4] = test system: Mycobacterium intracellulare; assay: Antimycobacterial activity against Mycobacterium intracellular after 48 hrs by microtiter plate method; format: functional; how it was run: as §2

Structure (SMILES) | MIC (Staphylococcus aureus) | MIC (Bacillus cereus) | MIC (Escherichia coli) | MIC [1] | MIC (Mycobacterium avium) | MIC [2] | MIC [3] | MIC (Mycobacterium kansasii) | MIC (Mycobacteroides chelonae) | IC50 (J774.A1) | MIC [4]
N#Cc1cccc(/C=C/SC2=NCCS2)c1 [PHENOTHIOSTYRENE] | > 128 µg/mL | > 128 µg/mL | > 128 µg/mL | 64 µg/mL (≈ 260 µM) |  |  |  |  |  |  | 
CCOC(=O)/C=C\Oc1cccc2ccccc12 | > 128 µg/mL | > 128 µg/mL | > 128 µg/mL | 64 µg/mL (≈ 264 µM) |  |  |  |  |  |  | 
CCOC(=O)/C=C\Sc1ccccn1 | > 128 µg/mL | > 128 µg/mL | > 128 µg/mL | 128 µg/mL (≈ 612 µM) |  |  |  |  |  |  | 
CCOC(=O)/C=C\n1nnnc1SC | > 128 µg/mL | > 128 µg/mL | > 128 µg/mL | 128 µg/mL (≈ 597 µM) |  |  |  |  |  |  | 
CCOC(=O)/C=C\Oc1ccc(C(C)(C)C)cc1 | > 128 µg/mL | > 128 µg/mL | > 128 µg/mL | 128 µg/mL (≈ 515 µM) |  |  |  |  |  |  | 
CCOC(=O)/C=C\Oc1ccccc1C(C)C | > 128 µg/mL | > 128 µg/mL | > 128 µg/mL | > 128 µg/mL |  |  |  |  |  |  | 
CCOC(=O)/C=C\Oc1ccc2ccccc2c1 | > 128 µg/mL | > 128 µg/mL | > 128 µg/mL | 128 µg/mL (≈ 528 µM) |  |  |  |  |  |  | 
CCOC(=O)/C=C\n1ccc2ccccc21 | > 128 µg/mL | > 128 µg/mL | > 128 µg/mL | > 128 µg/mL |  |  |  |  |  |  | 
CCOC(=O)/C=C\n1cccn1 | > 128 µg/mL | > 128 µg/mL | > 128 µg/mL | > 128 µg/mL |  |  |  |  |  |  | 
CCOC(=O)/C=C\Oc1cccc(F)c1 | > 128 µg/mL | > 128 µg/mL | > 128 µg/mL | > 128 µg/mL |  |  |  |  |  |  | 
CCOC(=O)/C=C\Oc1cccnc1 | > 128 µg/mL | > 128 µg/mL | > 128 µg/mL | > 128 µg/mL |  |  |  |  |  |  | 
CCOC(=O)/C=C\Sc1cccs1 | > 128 µg/mL | > 128 µg/mL | > 128 µg/mL | 128 µg/mL (≈ 597 µM) |  |  |  |  |  |  | 
CCOC(=O)/C=C\Sc1ccccc1C(=O)OC | > 128 µg/mL | > 128 µg/mL | > 128 µg/mL | 64 µg/mL (≈ 240 µM) |  |  |  |  |  |  | 
CCOC(=O)/C=C\Oc1cc(OC)cc(OC)c1 | > 128 µg/mL | > 128 µg/mL | > 128 µg/mL | 128 µg/mL (≈ 507 µM) |  |  |  |  |  |  | 
CCOC(=O)/C=C\Sc1nc2ccccc2s1 | > 128 µg/mL | > 128 µg/mL | > 128 µg/mL | 32 µg/mL (≈ 121 µM) | 64 µg/mL (≈ 241 µM) | 25 µg/mL (≈ 94.2 µM) | 16 µg/mL (≈ 60.3 µM) | 8 µg/mL (≈ 30.1 µM) | 8 µg/mL (≈ 30.1 µM) | 200 µg/mL (≈ 754 µM) | 16 µg/mL (≈ 60.3 µM)
CCOC(=O)/C=C\Sc1ccc(O)cc1 | 128 µg/mL (≈ 571 µM) | 128 µg/mL (≈ 571 µM) | > 128 µg/mL | 64 µg/mL (≈ 285 µM) |  |  |  |  |  |  | 
NNC(=O)c1ccncc1 [ISONIAZID] |  |  |  |  |  | 0.25 µg/mL (≈ 1.82 µM) |  |  |  |  | 

Structure (SMILES) | MIC (Staphylococcus aureus) | MIC (Bacillus cereus) | MIC (Escherichia coli) | MIC [1] | MIC (Mycobacterium avium) | MIC [2] | MIC [3] | MIC (Mycobacterium kansasii) | MIC (Mycobacteroides chelonae) | IC50 (J774.A1) | MIC [4]
CO[C@H]1/C=C/O[C@@]2(C)Oc3c(C)c(O)c4c(O)c(c(/C=N/N5CCN(C)CC5)c(O)c4c3C2=O)NC(=O)/C(C)=C\C=C\[C@H](C)[C@H](O)[C@@H](C)[C@@H](O)[C@@H](C)[C@H](OC(C)=O)[C@@H]1C [RIFAMPIN] |  |  |  | 64 µg/mL (≈ 77.8 µM) |  | < 0.03 µg/mL |  |  |  |  | 
CCOC(=O)/C=C\Sc1ccccc1C(C)C | > 128 µg/mL | > 128 µg/mL | > 128 µg/mL | > 128 µg/mL |  |  |  |  |  |  | 
CCOC(=O)/C=C\Sc1ccc(C(C)(C)C)cc1 | > 128 µg/mL | > 128 µg/mL | > 128 µg/mL | 16 µg/mL (≈ 60.5 µM) | 64 µg/mL (≈ 242 µM) | 25 µg/mL (≈ 94.6 µM) | 4 µg/mL (≈ 15.1 µM) | 16 µg/mL (≈ 60.5 µM) | 8 µg/mL (≈ 30.3 µM) | 150 µg/mL (≈ 567 µM) | 128 µg/mL (≈ 484 µM)
CCOC(=O)/C=C\Oc1ccc(C(N)=O)cc1 | > 128 µg/mL | > 128 µg/mL | > 128 µg/mL | > 128 µg/mL |  |  |  |  |  |  | 
CCOC(=O)/C=C\n1nnc2ccccc21 | > 128 µg/mL | > 128 µg/mL | > 128 µg/mL | > 128 µg/mL |  |  |  |  |  |  | 
CCOC(=O)/C=C\n1ccnc1 | > 128 µg/mL | > 128 µg/mL | > 128 µg/mL | > 128 µg/mL |  |  |  |  |  |  | 
CCOC(=O)/C=C\Oc1ccsc1C(=O)OC | > 128 µg/mL | > 128 µg/mL | > 128 µg/mL | > 128 µg/mL |  |  |  |  |  |  | 
CCOC(=O)/C=C\Oc1ccccc1C | > 128 µg/mL | > 128 µg/mL | > 128 µg/mL | > 128 µg/mL |  |  |  |  |  |  | 
CCOC(=O)/C=C\Oc1ccccc1C(=O)OC | > 128 µg/mL | > 128 µg/mL | > 128 µg/mL | > 128 µg/mL |  |  |  |  |  |  | 
CCOC(=O)/C=C\n1ncc2ccccc21 | > 128 µg/mL | > 128 µg/mL | > 128 µg/mL | > 128 µg/mL |  |  |  |  |  |  | 
CCOC(=O)/C=C\Sc1ccc2ccccc2c1 | 128 µg/mL (≈ 495 µM) | > 128 µg/mL | > 128 µg/mL | 64 µg/mL (≈ 248 µM) |  |  |  |  |  |  | 
CCOC(=O)/C=C\SC1CCCCC1 | > 128 µg/mL | > 128 µg/mL | > 128 µg/mL | > 128 µg/mL |  |  |  |  |  |  | 
CCOC(=O)/C=C\Sc1ncccn1 | > 128 µg/mL | > 128 µg/mL | > 128 µg/mL | 64 µg/mL (≈ 304 µM) |  |  |  |  |  |  | 
CCOC(=O)/C=C\Oc1cccc([N+](=O)[O-])c1 | 64 µg/mL (≈ 270 µM) | > 128 µg/mL | > 128 µg/mL | 64 µg/mL (≈ 270 µM) |  |  |  |  |  |  | 
CCOC(=O)/C=C\Oc1nc2ccccc2s1 | > 128 µg/mL | > 128 µg/mL | > 128 µg/mL | 128 µg/mL (≈ 513 µM) |  |  |  |  |  |  | 
CCOC(=O)/C=C\Sc1cccc2ccccc12 | > 128 µg/mL | > 128 µg/mL | > 128 µg/mL | 128 µg/mL (≈ 495 µM) |  |  |  |  |  |  | 
CCOC(=O)/C=C\Oc1ccc(F)cc1 | > 128 µg/mL | > 128 µg/mL | > 128 µg/mL | > 128 µg/mL |  |  |  |  |  |  | 
